Laboratory results: ChEMBL document CHEMBL1143706, “Design, synthesis, and biological evaluation of novel bifunctional C-terminal-modified peptides for delta/mu opioid receptor agonists and neurokinin-1 receptor antagonists” (J Med Chem, 2007)
Square brackets hold non-standard residues; d marks the D form. Peptide text beside a SMILES is read from it. * marks the point of attachment. OBzl(3,5-(CF3)2) = FC(F)(F)c1cc(CO*)cc(C(F)(F)F)c1

Columns and labels:
[1] = target: T1, Delta-type opioid receptor (Homo sapiens, UniProt P41143); test: Agonist activity at human delta opioid receptor expressed in HN9.10 cells assessed by [35S]GTP-gamma-S binding assay; assay type: functional, cell-based
T1 sequence (P41143 whole entry): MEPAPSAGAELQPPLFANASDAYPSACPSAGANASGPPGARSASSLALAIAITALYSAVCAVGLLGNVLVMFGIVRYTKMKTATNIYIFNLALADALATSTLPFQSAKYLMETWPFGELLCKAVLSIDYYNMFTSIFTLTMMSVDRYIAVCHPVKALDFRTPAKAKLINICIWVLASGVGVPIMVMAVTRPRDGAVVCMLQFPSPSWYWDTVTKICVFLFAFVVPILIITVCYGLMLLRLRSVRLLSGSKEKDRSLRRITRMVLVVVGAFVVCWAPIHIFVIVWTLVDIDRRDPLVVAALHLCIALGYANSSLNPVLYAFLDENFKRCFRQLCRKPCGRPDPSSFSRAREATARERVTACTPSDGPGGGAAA
Summary of the method: (§1)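 Membranes (10 μg) from transfected cells stably expressing hDOR or rMOR, in 1 mL of 50 mM HEPES pH 7.4 with 1 mM EDTA, 5 mM MgCl2, 30 μM GDP, 1 mM DTT, 100 mM NaCl, 0.1 mM PMSF, 0.1% BSA and 0.1 nM [35S]GTPγS. Peptide added at various concentrations in duplicate, 90 min at 30 °C, then filtration. Nonspecific binding defined with 10 μM GTPγS. Stimulation taken as % over basal; EC50 and Emax by nonlinear regression from two independent experiments.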

[2] = target: Substance-P receptor (Cavia porcellus) (UniProt P30547); test: Agonist activity at NK1 receptor in Hartley guinea pig isolated ileum assessed as muscle contraction relative to KCl; assay type: functional, tissue-based; set-up: concentration or dose not given beside the values
Substance-P receptor (Cavia porcellus), sequence (P30547 whole entry): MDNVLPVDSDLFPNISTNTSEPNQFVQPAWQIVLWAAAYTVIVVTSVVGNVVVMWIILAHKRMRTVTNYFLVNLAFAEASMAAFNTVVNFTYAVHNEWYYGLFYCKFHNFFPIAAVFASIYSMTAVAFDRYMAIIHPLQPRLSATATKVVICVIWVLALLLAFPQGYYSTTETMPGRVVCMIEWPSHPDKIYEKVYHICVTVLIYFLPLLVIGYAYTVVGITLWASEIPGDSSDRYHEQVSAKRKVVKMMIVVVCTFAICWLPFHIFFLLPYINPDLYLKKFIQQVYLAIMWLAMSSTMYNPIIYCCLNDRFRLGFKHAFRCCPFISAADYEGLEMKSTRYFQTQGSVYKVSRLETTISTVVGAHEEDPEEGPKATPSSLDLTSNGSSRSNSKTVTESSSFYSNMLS
Summary of the method: (§2)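 Guinea pig ileum LMMP (male Hartley) in oxygenated Krebs at 37 °C, 1 g tension, exposed to peptide at the tested antagonist concentration. Any contraction was expressed relative to the initial KCl-induced contraction of the same tissue. Testing stopped at […].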

[3] = target: Substance-P receptor (Cavia porcellus) (UniProt P30547); test: Antagonist activity at NK1 receptor in Hartley guinea pig isolated ileum assessed as inhibition of substance P-induced muscle contraction; assay type: functional, tissue-based
Summary of the method: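 Guinea pig ileum LMMP (male Hartley), 1 g tension, in oxygenated Krebs at 37 °C, with 1 μM naloxone present. Substance P dose–response curves were run with and without peptide. Responses were expressed as % of the maximal peak of the control substance P curve, and Ke was derived from these curves.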

[4] = target: Mu-type opioid receptor (Cavia porcellus) (UniProt P97266); test: Agonist activity at mu opioid receptor in Hartley guinea pig isolated ileum assessed as muscle contraction at 1 uM relative to KCl; assay type: functional, tissue-based; summary of the method: as §2
Mu-type opioid receptor (Cavia porcellus), sequence (P97266 whole entry): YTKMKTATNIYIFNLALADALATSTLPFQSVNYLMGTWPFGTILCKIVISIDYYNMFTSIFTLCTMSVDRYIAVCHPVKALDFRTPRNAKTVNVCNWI

[5] = target: T1, Delta-type opioid receptor; test: Agonist activity at human delta opioid receptor expressed in HN9.10 cells assessed by [35S]GTP-gamma-S binding assay relative to control; assay type: functional, cell-based; summary of the method: as §1
Mu-type opioid receptor [6] = target: T2, Mu-type opioid receptor (Rattus norvegicus, UniProt P33535); test: Agonist activity at rat mu opioid receptor expressed in HN9.10 cells assessed by [35S]GTP-gamma-S binding assay; assay type: functional, cell-based; summary of the method: as §1
T2 sequence (P33535 whole entry): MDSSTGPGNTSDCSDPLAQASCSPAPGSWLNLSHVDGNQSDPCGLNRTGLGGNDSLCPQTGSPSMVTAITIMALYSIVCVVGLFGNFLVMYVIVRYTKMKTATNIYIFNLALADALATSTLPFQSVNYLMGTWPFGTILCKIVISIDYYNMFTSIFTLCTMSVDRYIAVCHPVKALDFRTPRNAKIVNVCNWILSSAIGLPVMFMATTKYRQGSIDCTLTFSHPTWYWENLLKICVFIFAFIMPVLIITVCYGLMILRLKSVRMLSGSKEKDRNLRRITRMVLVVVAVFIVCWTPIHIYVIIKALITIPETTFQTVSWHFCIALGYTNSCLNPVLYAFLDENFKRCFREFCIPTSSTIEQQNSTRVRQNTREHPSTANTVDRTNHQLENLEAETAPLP

Mu-type opioid receptor [7] = target: Mu-type opioid receptor (Cavia porcellus, UniProt P97266); test: Agonist activity at mu opioid receptor in Hartley guinea pig ileum assessed as inhibition of electrically-stimulated muscle contraction; assay type: functional, tissue-based
Mu-type opioid receptor (Cavia porcellus, UniProt P97266), sequence (P97266 whole entry): as the sequence (P97266 whole entry) above
Summary of the method: (§3)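 Isolated tissues, electrically stimulated at supramaximal voltage: guinea pig (male Hartley) ileum LMMP (1 g tension, Krebs, 0.1 Hz, 0.4 ms) and male ICR mouse vas deferens (0.5 g, Mg-free Krebs, 0.1 Hz, 2.0 ms), both at 37 °C.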

[8] = target: Mu-type opioid receptor (Rattus norvegicus) (UniProt P33535); test: Agonist activity at rat mu opioid receptor expressed in HN9.10 cells assessed by [35S]GTP-gamma-S binding assay relative to control; assay type: functional, cell-based; summary of the method: as §1
Mu-type opioid receptor (Rattus norvegicus), sequence (P33535 whole entry): as the sequence (P33535 whole entry) above

[9] = target: T1, Delta-type opioid receptor; test: Displacement of [3H]DPDPE from human delta opioid receptor expressed in HN9.10 cells; assay type: cell-based
[10] = Ratio of EC50 for rat mu opioid receptor to EC50 for human delta opioid receptor by [35S]GTPgammaS binding assay; assay type: functional; summary of the method: as §1
[11] = Ratio of Ki for rat mu opioid receptor to Ki for human delta opioid receptor
Summary of the method: (§4)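 Competition binding on crude membranes (50 μg) from cells stably expressing rMOR ([3H]DAMGO, 1.0 nM) or hDOR ([3H]DPDPE, 1.0 nM). Buffer was 50 mM Tris pH 7.4 with peptidase/protease inhibitors and 1 mg/mL BSA. Ten peptide concentrations were run in duplicate for 3 h at 25 °C, with 10 μM naloxone for nonspecific binding. Separation by filtration and scintillation counting; IC50 by nonlinear regression from two experiments; Ki by Cheng–Prusoff.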

[12] = Ratio of IC50 for mu opioid receptor in GPI assay to IC50 for delta opioid receptor in MVD assay; assay type: functional; summary of the method: as §3
Mu-type opioid receptor [13] = target: T2, Mu-type opioid receptor; test: Displacement of [3H]DAMGO from rat mu opioid receptor expressed in HN9.10 cells; assay type: cell-based; summary of the method: as §4

| SMILES | EC50 [1] [nM] | Activity [2] [%] | Ke [3] [nM] | Activity [4] [%] | Emax [5] [%] | EC50 (Mu-type opioid receptor [6]) [nM] | IC50 (Mu-type opioid receptor [7]) [nM] | Emax [8] [%] | Ki [9] [nM] | Ratio EC50 [10] | Ratio Ki [11] | Ratio IC50 [12] | Ki (Mu-type opioid receptor [13]) [nM] |
| --- | --- | --- | --- | --- | --- | --- | --- | --- | --- | --- | --- | --- | --- |
| CCCC[C@@H](C(=O)N1CCC[C@H]1C(=O)N[C@@H](CC(C)C)C(=O)N[C@@H](Cc1c[nH]c2ccccc12)C(=O)OCc1cc(C(F)(F)F)cc(C(F)(F)F)c1)N(C)C(=O)[C@H](Cc1ccccc1)NC(=O)CNC(=O)[C@@H](C)NC(=O)[C@@H](N)Cc1ccc(O)cc1 | 360 | 2 | 4.6 | 12 | 290 | – | – | – | – | – | – | – | – |
| CC(=O)N[C@@H](Cc1c[nH]c2ccccc12)C(=O)OCc1cc(C(F)(F)F)cc(C(F)(F)F)c1 | – | – | 250 | – | – | – | – | – | – | – | – | – | – |
| CC(C)C[C@H](NC(=O)[C@@H]1CCCN1C(=O)CNC(=O)[C@H](Cc1ccccc1)NC(=O)CNC(=O)[C@@H](C)NC(=O)[C@@H](N)Cc1ccc(O)cc1)C(=O)N[C@@H](Cc1c[nH]c2ccccc12)C(=O)OCc1cc(C(F)(F)F)cc(C(F)(F)F)c1 (H-Y[dA]GFGPLW-{OBzl(3,5-(CF3)2)}) | 50 | 0 | 5.4 | – | 34 | 42 | 380 | 36 | – | – | – | – | – |
| CCCC[C@H](NC(=O)[C@H](Cc1ccccc1)NC(=O)CNC(=O)[C@@H](C)NC(=O)[C@@H](N)Cc1ccc(O)cc1)C(=O)N1CCC[C@H]1C(=O)N[C@@H](CC(C)C)C(=O)N[C@@H](Cc1c[nH]c2ccccc12)C(=O)OCc1cc(C(F)(F)F)cc(C(F)(F)F)c1 | 4 | 0 | 7.9 | – | 130 | – | 370 | – | – | – | – | – | – |
| CC(C)C[C@H](NC(=O)[C@@H]1CCCN1C(=O)[C@H](Cc1ccccc1)NC(=O)[C@H](Cc1ccccc1)NC(=O)CNC(=O)[C@@H](C)NC(=O)[C@@H](N)Cc1ccc(O)cc1)C(=O)N[C@@H](Cc1c[nH]c2ccccc12)C(=O)OCc1cc(C(F)(F)F)cc(C(F)(F)F)c1 | 21 | 0 | 14 | 7 | 39 | 59 | – | 36 | 15 | 2.8 | 1.9 | > 1 | – |
| CC(C)C[C@H](NC(=O)[C@@H]1CCCN1C(=O)[C@@H](Cc1ccccc1)NC(=O)[C@H](Cc1ccccc1)NC(=O)CNC(=O)[C@@H](C)NC(=O)[C@@H](N)Cc1ccc(O)cc1)C(=O)N[C@@H](Cc1c[nH]c2ccccc12)C(=O)OCc1cc(C(F)(F)F)cc(C(F)(F)F)c1 | 17 | 0 | 70 | 9 | 23 | 350 | – | 24 | – | 20 | 4.1 | > 2.4 | – |
| CC(C)C[C@@H](NC(=O)[C@H](Cc1ccccc1)NC(=O)CNC(=O)[C@@H](C)NC(=O)[C@@H](N)Cc1ccc(O)cc1)C(=O)O [DADLE] | – | – | – | – | – | – | 24 | – | – | – | – | – | – |
| CC(C)C[C@H](NC(=O)[C@@H]1CCCN1C(=O)[C@H](CC(C)C)NC(=O)[C@H](Cc1ccccc1)NC(=O)CNC(=O)[C@@H](C)NC(=O)[C@@H](N)Cc1ccc(O)cc1)C(=O)N[C@@H](Cc1c[nH]c2ccccc12)C(=O)OCc1cc(C(F)(F)F)cc(C(F)(F)F)c1 | – | 0 | 19 | – | 43 | 33 | 340 | 45 | – | 3.4 | 4.7 | 3.4 | 23 |
| CC(C)C[C@H](NC(=O)[C@@H]1CCCN1C(=O)[C@H](CC[S+](C)[O-])NC(=O)[C@H](Cc1ccccc1)NC(=O)CNC(=O)[C@@H](C)NC(=O)[C@@H](N)Cc1ccc(O)cc1)C(=O)N[C@@H](Cc1c[nH]c2ccccc12)C(=O)OCc1cc(C(F)(F)F)cc(C(F)(F)F)c1 (some centres undefined) | – | – | 7.8 | – | 52 | – | 150 | – | – | – | – | – | – |
| CSCC[C@H](NC(=O)[C@H](Cc1ccccc1)NC(=O)CNC(=O)[C@@H](C)NC(=O)[C@@H](N)Cc1ccc(O)cc1)C(=O)N1CCC[C@H]1C(=O)N[C@@H](CC(C)C)C(=O)N[C@@H](Cc1c[nH]c2ccccc12)C(=O)OCc1cc(C(F)(F)F)cc(C(F)(F)F)c1 | 2.9 | 0 | 25 | – | 45 | – | 360 | 42 | – | – | – | – | – |
